Reference: ChEMBL document CHEMBL2062426 (J Med Chem, 2012)

Columns and labels:
[1] = tested on: Kidney; assay: Tmax in C57/Bl6 mouse kidney at 250 kBq/g bodyweight, iv administered as bolus dose by PET scanning; assay type: ADME, organism-based; settings: in vivo
Method in brief: (§1)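 Adult C57/Bl6 mice given the 18F tracer by intravenous injection. List-mode PET data acquired for 120 min on a high-resolution small-animal scanner and reconstructed into dynamic frames iteratively. Organ volumes of interest were drawn on co-registered CT. Uptake is counts per mL in the VOI divided by total counts in the mouse ×100 (% ID/mL).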

[2] = tested on: Kidney; assay: Half life in C57/Bl6 mouse kidney at 250 kBq/g bodyweight, iv administered as bolus dose by PET scanning; assay type: ADME, organism-based; settings: in vivo; method in brief: as §1
[3] = tested on: Liver; assay: Tmax in C57/Bl6 mouse liver at 250 kBq/g bodyweight, iv administered as bolus dose by PET scanning; assay type: ADME, organism-based; settings: in vivo; method in brief: as §1
[4] = tested on: Liver; assay: Half life in C57/Bl6 mouse liver at 250 kBq/g bodyweight, iv administered as bolus dose by PET scanning; assay type: ADME, organism-based; settings: in vivo; method in brief: as §1
[5] = target: Neutrophil collagenase (Homo sapiens, UniProt P22894); assay: Inhibition of MMP8 using (7-methoxycoumarin-4-yl)acetyl-Pro-Leu-Gly-Leu-(3-(2,4-dinitrophenyl)-L-2,3-diaminopropionyl)Ala-Arg-NH2 as substrate incubated for 30 mins prior to substrate addition measured for 10 mins by fluorometry
Method in brief: (§2)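 Activated MMP-8 or MMP-9 (2 nM) was preincubated with inhibitor (10 pM–1 mM) in 50 mM Tris-HCl pH 7.5 with 0.2 M NaCl, 5 mM CaCl2, 20 μM ZnSO4 and 0.05% Brij 35 at 37 °C for 30 min. Fluorogenic substrate (10 μL of 50 μM into 90 μL) was then added. Rates from the first 10 min were plotted against inhibitor concentration, and values are the mean of three experiments.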

[6] = target: Matrix metalloproteinase-9 (Homo sapiens, UniProt P14780); assay: Inhibition of MMP9 using (7-methoxycoumarin-4-yl)acetyl-Pro-Leu-Gly-Leu-(3-(2,4-dinitrophenyl)-L-2,3-diaminopropionyl)Ala-Arg-NH2 as substrate incubated for 30 mins prior to substrate addition measured for 10 mins by fluorometry; method in brief: as §2
[7] = target: Collagenase 3 (Homo sapiens, UniProt P45452); assay: Inhibition of MMP13 using (7-methoxycoumarin-4-yl)acetyl-Pro-Leu-Gly-Leu-(3-(2,4-dinitrophenyl)-L-2,3-diaminopropionyl)Ala-Arg-NH2 as substrate incubated for 30 mins prior to substrate addition measured for 10 mins by fluorometry
[8] = target: 72 kDa type IV collagenase (Homo sapiens, UniProt P08253); assay: Inhibition of MMP2 using (7-methoxycoumarin-4-yl)acetyl-Pro-Leu-Gly-Leu-(3-(2,4-dinitrophenyl)-L-2,3-diaminopropionyl)Ala-Arg-NH2 as substrate incubated for 30 mins prior to substrate addition measured for 10 mins by fluorometry
Sequence of 72 kDa type IV collagenase (P08253 whole entry): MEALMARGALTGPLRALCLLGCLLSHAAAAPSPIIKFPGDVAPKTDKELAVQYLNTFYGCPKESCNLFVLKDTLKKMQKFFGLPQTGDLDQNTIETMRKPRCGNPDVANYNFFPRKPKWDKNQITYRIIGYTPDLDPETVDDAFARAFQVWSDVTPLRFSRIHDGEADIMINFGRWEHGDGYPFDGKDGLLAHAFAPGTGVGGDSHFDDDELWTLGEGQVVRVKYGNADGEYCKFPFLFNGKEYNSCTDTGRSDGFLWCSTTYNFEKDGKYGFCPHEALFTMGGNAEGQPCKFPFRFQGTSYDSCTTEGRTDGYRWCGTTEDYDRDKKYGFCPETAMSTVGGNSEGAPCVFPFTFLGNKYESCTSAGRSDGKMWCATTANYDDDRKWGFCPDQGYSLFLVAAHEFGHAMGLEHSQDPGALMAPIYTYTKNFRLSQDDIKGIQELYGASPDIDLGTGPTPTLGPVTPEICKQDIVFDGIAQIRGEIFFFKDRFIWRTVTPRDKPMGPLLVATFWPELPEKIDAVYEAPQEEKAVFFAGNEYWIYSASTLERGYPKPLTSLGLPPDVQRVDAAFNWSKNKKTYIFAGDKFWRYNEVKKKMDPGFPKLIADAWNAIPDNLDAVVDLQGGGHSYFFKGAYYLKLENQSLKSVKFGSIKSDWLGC

Sequence of Matrix metalloproteinase-9 (P14780 whole entry): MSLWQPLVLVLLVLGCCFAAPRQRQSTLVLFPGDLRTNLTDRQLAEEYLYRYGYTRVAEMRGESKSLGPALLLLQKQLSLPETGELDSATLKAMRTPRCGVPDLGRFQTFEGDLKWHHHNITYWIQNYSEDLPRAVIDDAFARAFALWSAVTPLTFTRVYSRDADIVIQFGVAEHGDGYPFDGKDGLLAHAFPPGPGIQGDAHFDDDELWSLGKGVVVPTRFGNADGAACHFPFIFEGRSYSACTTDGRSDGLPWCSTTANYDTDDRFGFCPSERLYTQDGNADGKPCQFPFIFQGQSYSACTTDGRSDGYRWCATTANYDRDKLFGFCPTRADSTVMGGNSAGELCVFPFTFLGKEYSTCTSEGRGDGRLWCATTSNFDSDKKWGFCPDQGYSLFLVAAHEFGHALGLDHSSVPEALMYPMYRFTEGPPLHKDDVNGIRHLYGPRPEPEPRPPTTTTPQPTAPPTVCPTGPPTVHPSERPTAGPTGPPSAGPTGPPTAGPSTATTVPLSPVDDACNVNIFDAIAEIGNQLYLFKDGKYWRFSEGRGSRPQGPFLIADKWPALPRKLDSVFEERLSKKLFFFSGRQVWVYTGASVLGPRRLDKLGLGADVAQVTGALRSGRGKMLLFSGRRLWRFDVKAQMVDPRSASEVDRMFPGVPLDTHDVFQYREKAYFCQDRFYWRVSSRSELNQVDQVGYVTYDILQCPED
Sequence of Neutrophil collagenase (P22894 whole entry): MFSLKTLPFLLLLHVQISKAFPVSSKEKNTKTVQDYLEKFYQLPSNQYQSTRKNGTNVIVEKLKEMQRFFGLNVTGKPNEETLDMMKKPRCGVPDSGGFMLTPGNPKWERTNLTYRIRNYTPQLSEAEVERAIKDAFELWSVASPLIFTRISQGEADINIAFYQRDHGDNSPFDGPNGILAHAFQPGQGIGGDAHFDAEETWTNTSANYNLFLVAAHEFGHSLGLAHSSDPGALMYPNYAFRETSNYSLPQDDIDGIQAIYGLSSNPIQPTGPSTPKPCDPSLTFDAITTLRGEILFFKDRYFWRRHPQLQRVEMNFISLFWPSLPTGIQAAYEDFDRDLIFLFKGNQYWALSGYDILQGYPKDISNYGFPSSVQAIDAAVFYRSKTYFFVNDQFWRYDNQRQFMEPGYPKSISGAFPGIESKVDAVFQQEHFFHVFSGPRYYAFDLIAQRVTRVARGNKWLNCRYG

Tmax [1] [min] | t1/2 [2] [min] | Tmax [3] [min] | t1/2 [4] [min] | IC50 [5] [µM] | IC50 [6] [µM] | IC50 [7] [µM] | IC50 [8] [µM] | Compound
1.5 | 3 | 2.5 | 7 |  |  |  |  | CC(C)[C@H](C(=O)NO)N(Cc1ccccc1)S(=O)(=O)c1ccc(OCC[18F])cc1
 |  |  |  | > 100 | > 100 | > 100 | > 100 | COc1ccc(S(=O)(=O)N(Cc2cn(CCOCCOCCOCCn3cc(CN([C@@H](C(=O)NO)C(C)C)S(=O)(=O)c4ccc(OC)cc4)nn3)nn2)[C@@H](C(=O)NO)C(C)C)cc1
